High-throughput results: PubChem, The Scripps Research Institute Molecular Screening Center
M5 antag: blocks acetylcholine activation of human M5 receptor. inhibition, % at 3 µM. CHO-hM5 cells, Fluo-8 calcium fluorescence, ACh EC80. hit rate 0.59% among 360,000. P08912;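 active = inhibition above a per-plate cutoff, the mean of that plate's test compounds plus 3 SD, cut at about 27% in these data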
Target sequence (P08912 whole entry, looked up): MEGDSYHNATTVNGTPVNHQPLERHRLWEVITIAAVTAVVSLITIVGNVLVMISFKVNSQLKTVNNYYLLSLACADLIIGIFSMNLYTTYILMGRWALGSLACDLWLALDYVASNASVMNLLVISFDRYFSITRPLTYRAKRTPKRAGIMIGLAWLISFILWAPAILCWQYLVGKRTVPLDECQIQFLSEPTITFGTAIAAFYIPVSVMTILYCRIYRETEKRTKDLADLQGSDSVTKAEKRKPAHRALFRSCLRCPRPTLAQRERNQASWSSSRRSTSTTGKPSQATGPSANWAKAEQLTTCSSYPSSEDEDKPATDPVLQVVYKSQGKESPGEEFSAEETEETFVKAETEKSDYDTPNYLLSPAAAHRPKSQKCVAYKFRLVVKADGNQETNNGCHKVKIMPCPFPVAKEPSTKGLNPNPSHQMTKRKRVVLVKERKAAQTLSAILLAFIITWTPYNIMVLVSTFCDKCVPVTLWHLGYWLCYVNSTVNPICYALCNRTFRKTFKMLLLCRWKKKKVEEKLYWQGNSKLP
M5 ag: CHRM5 agonism in calcium assay. P08912. AID 624037. hit rate 0.19% among 360,000. activation, % at 3 µM. CHO-K1 hM5 cells, Fluo-8 calcium fluorescence; 0% DMSO wells, 100% maximal acetylcholine response;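 active = activation above the run's mean over test compounds plus 3 SD, cut at about 23% in these data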;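 also: signal is peak over basal fluorescence ratio across the kinetic read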
CHRM1 antagonist: human CHRM1 antagonism. P11229. CHO-K1 hM1, Fluo-8 calcium fluorescence, ACh EC80 antagonist. inhibition, % at 3 µM. hit rate 1.3% among 360,000;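 active = percent inhibition above its own plate's cutoff, namely the mean of that plate's compound wells plus 3 SD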;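 also: peak over basal fluorescence ratio during 140 s after agonist addition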
CHRM5 PAM: CHRM5 positive allosteric modulation. P08912. CHO-K1 hM5, Fluo-8 calcium, ACh EC20 PAM; 0% = ACh EC20, 100% = ACh EC100. activation, % at 3 µM. hit rate 0.3% among 360,000. AID 624038;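 active = activation above the run cutoff, the mean activation of all test compounds plus 3 SD, cut at about 18% in these data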
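Assay system: CHO-K1 hM5 cells. Also added: acetylcholine at EC20 concentration, added after compound. Dosing: 3 µM, single dose. Times: compound preincubation 140 s before EC20 acetylcholine addition. Signal: Fluo-8 calcium fluorescence. Measure: % activation relative to EC20 and EC100 ACh responses. Repeats: singlicate, one well per test compound.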
CHRM1 agonist: agonists of human M1 muscarinic receptor. CHO-K1 hM1, Fluo-8 calcium fluorescence, agonist mode; 0% DMSO, 100% acetylcholine EC100. P11229. activation, % at 3 µM. AID 588814. hit rate 0.33% among 360,000;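 active = activation above the run's mean compound activation plus 3 SD, cut at about 16% in these data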;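 also: peak over basal fluorescence ratio within a 140 s kinetic read after compound addition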
CHRM1 PAM: human CHRM1 positive allosteric modulation. hit rate 0.088% among 360,000. P11229. CHO-K1 hM1, Fluo-8 calcium fluorescence, ACh EC20; 0% = ACh EC20, 100% = maximal ACh. activation, % at 3 µM; in the data active = activation above about 19%, passing the limit was not always enough
Large screens that a line does not name were inactive. Hits are enriched below; roughly 2.2% of the tested compounds scored in any of these assays.

Cc1onc(-c2ccccc2)c1C(=O)NC(=S)NNC(=O)c1ccco1	CHRM1 agonist 17
O=C(CSc1nnnn1C1CC2CCC1C2)Nc1ccnc2ccccc12 (stereo unspecified)	M5 antag 32, CHRM1 antagonist 32
O=C(Nc1ccc2c(c1)OCCO2)N1CCN(Cc2ccccc2)CC1	none
CCc1ccc(C2CC(c3ccccc3Cl)Nc3nc(N)nn32)cc1 (stereo unspecified)	M5 ag 24.5
Cc1cccc(C)c1NC(=O)C1(N(Cc2ccco2)C(=O)CC2NC(=O)NC2=O)CCCC1 (stereo unspecified)	none
Cc1cccc(OCc2nc(C#N)c(N3CCCC3)o2)c1	CHRM5 PAM 21.3
CCN=C1SC(CC(=O)NCC)C(=O)N1CC (stereo unspecified)	none
COCCCN1C(=O)C(CC(=O)NCc2cccc3ccccc23)CC(C(=O)N(C(C)C)C(C)C)=C1C (stereo unspecified)	none
O=C(O)c1cc(-c2ccc(-c3ccc(F)cc3)o2)nc2ccccc12	none
CN=C(Nc1ccc2c(c1)OCO2)SC1CC(=O)N(c2ccccc2)C1=O (stereo unspecified)	none
Cn1c(-c2cccc([N+](=O)[O-])c2)cnc1NCc1cccc([N+](=O)[O-])c1	none
O=S1(=O)C=C(SCc2ccc(F)cc2)Nc2ccccc21	none
CCCCN(CC)CCCNC(=O)CN1C(=O)CSc2ccc(S(=O)(=O)N3CCOCC3)cc21	none
CCCc1nnc(NC(=O)c2ccncc2)s1	none
COc1ccc(C(=O)Nc2ccc(N3CCN(Cc4ccccc4)CC3)cc2)cc1	none
COc1ccccc1NC(=O)c1ccc(NC(=O)CSc2nnnn2C)cc1	none
CC(C)(C)OC(=O)N1CCCC(C(=O)Nc2cccc(C(=O)NCCCCc3ccccc3)c2)C1 (stereo unspecified)	CHRM1 antagonist 27
Cc1ccc([C@@H]2[C@@H]3C(=O)N(C)C(=O)[C@@H]3[C@]3(C)C(=O)N(Cc4ccccc4)CC(=O)N23)o1	CHRM5 PAM 22
CCOC(=O)Oc1ccc2oc(=O)cc(C)c2c1	none
COc1c(F)c(F)c(C(=O)Nc2ccc(N3CCN(Cc4ccccc4)CC3)cc2)c(F)c1F	CHRM1 antagonist 47
Cc1[nH]c2ccccc2c1/C=N/Nc1ccc([N+](=O)[O-])cc1	M5 antag 31, CHRM1 antagonist 35, CHRM1 agonist 16
Cc1ccc(S(=O)(=O)NC(=O)C2(C)CCN2C(=O)c2cccc(F)c2)nc1 (stereo unspecified)	none
COc1cc(C(=O)C(=O)N2CCN(c3ccccc3)CC2)cc2ccccc12	CHRM5 PAM 18 (no result: CHRM1 antagonist, CHRM1 agonist, CHRM1 PAM)
CCCn1cc(CN2CCCC(C(=O)c3ccc4c(c3)OCO4)C2)c(C)n1 (stereo unspecified)	CHRM1 antagonist 65
Cc1ccc(S(=O)(=O)N2CCN(CC(=O)Nc3ccc(N4CCOCC4)cc3)CC2)cc1C	none
CC1CN(CCCCOc2cccc(Oc3ccccc3)c2)CC(C)O1 (stereo unspecified)	CHRM1 antagonist 28.8
C/C(=N\NC(=O)c1ccc(CSc2cccc3cccnc23)cc1)C1CCCCC1	CHRM1 agonist 52
CCCc1nc2sc3c(=O)n(N)cnc3c2c2c1CCCC2	CHRM5 PAM 21
CCOC(=O)C1CCN(c2cc3c(cc2NC(=O)c2ccccc2OCC)n(C)c(=O)n3C)CC1	M5 antag 34
CCC(=O)N1CCCc2cc(S(=O)(=O)N3CCN(c4ncccn4)CC3)ccc21	none
O=[N+]([O-])c1ccc(Oc2ccc(S(=O)(=O)Nc3ccccc3)cc2)cc1	M5 antag 43, CHRM1 antagonist 42, CHRM1 agonist 19
CC(OC(=O)C1=NN(c2ccccc2)C(=O)CC1)C(=O)NC1CCCCC1C (stereo unspecified)	none
CCCCC(=O)NNC(=S)NCc1ccccc1	CHRM1 antagonist 39
COc1ccc(-c2c(-c3cc(OC)cc(OC)c3)n(C)c3ccc(Br)cc23)cc1	none
Cc1ccc(S(=O)(=O)N2CCN(C(=O)COC(=O)c3ccc(C(C)(C)C)cc3)CC2)c(C)c1	none
CN1CCN(C(=O)/C=C/c2cn(-c3ccccc3)nc2-c2ccc3c(c2)OCCO3)CC1	CHRM5 PAM 19
CCC(C(=O)OCC(=O)c1c(N)n(CC(C)C)c(=O)n(C)c1=O)c1ccccc1 (stereo unspecified)	none
CC(C)c1ccccc1NC(=O)COC(=O)c1c2c(nc3ccccc13)CCN(Cc1ccccc1)C2	CHRM1 antagonist 37.4
COc1ccc(CC(=O)NC(C)c2nnc(SCCC(=O)Nc3ccccc3)n2C)cc1 (stereo unspecified)	CHRM5 PAM 18
